Measurements pooled from the literature.
Compare with care: the assays were run in different laboratories.
BCHE: Cholinesterase (BCHE, Homo sapiens, UniProt P06276)

SMILES	target	test	setting	quantity	result
Nc1ncc(-c2nc(N3CCOCC3)nc(N3CCOCC3)n2)c(C(F)F)n1	Peripheral plasma membrane protein CASK (CASK, Homo sapiens, UniProt O14936)	binding, competition with immobilised ligand	10 µM	remaining binding	77%
CCN(CC)CCCC[C@H](NC(=O)[C@H](CC(C)C)NC(=O)[C@H](C)NC(=O)[C@H](Cc1ccccc1)NC(=O)c1ccc(C(C)(C)C)cc1)C(=O)N[C@@H](CO)C(=O)OC	Chromatin remodeling regulator CECR2 (CECR2, Homo sapiens, UniProt Q9BXF3)	thermal stability, DSF	25 µM	ΔTm	0.58 °C
COc1ncccc1-c1cnn2ccc(N3CCN(C(=O)OC(C)C)CC3)nc12	Dual specificity mitogen-activated protein kinase kinase 5 (MAP2K5, Homo sapiens, UniProt Q13163)	binding, competition with immobilised ligand	1 µM	remaining binding	65%
NC(=O)c1cccc(-c2cccc(OC(=O)NC3CCCCC3)c2)c1	Cocaine esterase (CES2, Homo sapiens, UniProt O00748)	enzyme activity, inhibitor	pH 7.4	kinact/KI	3900 M⁻¹ s⁻¹
COc1cc2c(cc1OC)C(=O)C(CC1CCN(Cc3ccccc3)CC1)C2 (centres unmarked)	BCHE	enzyme activity, inhibitor, Ellman	1 µM	inhibition	22.5%
Cc1nn(C)cc1-c1nc2c(N3CCN(Cc4ccc(Cl)cc4)CC3)c(Cl)cnc2[nH]1	Interferon-induced, double-stranded RNA-activated protein kinase (EIF2AK2, Homo sapiens, UniProt P19525)	binding, competition with immobilised ligand	1 µM	remaining binding	95%
C=CCn1c2cc(OC(=O)CCN3CCN(Cc4ccccc4)CC3)ccc2c2ccnc(C)c21	BCHE	enzyme activity, inhibitor, Ellman	1 µM	inhibition	29.9%
C#Cc1n[nH]c2c(-c3cn(C(C)c4ccccn4)c(=O)[nH]c3=O)cc(F)cc12 (centres unmarked)	Fibroblast growth factor receptor 1 (FGFR1, Homo sapiens, UniProt P11362, V561M)	enzyme activity, inhibitor	1 µM	inhibition	11.4%
